Experimental data taken from ChEMBL document CHEMBL4689842, “EUbOPEN Chemogenomics Library wave 1” (2021).

Tested on: Fibroblast
Assay: Multiplex assay against human fibroblast
Type: toxicity, cell-based
Method in brief: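 Tubulin, mitochondrial-mass and membrane-permeability phenotypes are per cents of healthy-nucleus cells. Cells were gated by CellPathfinder machine learning into Hoechst high-intensity objects or normal cells, normal cells into healthy, pyknosed or fragmented nuclei, and pyknosed cells into mitotic or apoptotic. Before that, live cells stained at seeding with Hoechst33342, BioTracker Green Microtubule Cytoskeleton Dye, MitoTracker Red and Annexin V Alexa Fluor 680 were imaged on a CQ1 microscope at 37°C and 5% CO2 after compound addition.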

[1] = 12 h, 1 µM, compound concentration 1 uM, replicate 1
[2] = 12 h, 1 µM, compound concentration 1 uM, replicate 2
[3] = 12 h, 10 µM, compound concentration 10 uM, replicate 1
[4] = 12 h, 10 µM, compound concentration 10 uM, replicate 2
[5] = 24 h, 1 µM, compound concentration 1 uM, replicate 1
[6] = 24 h, 1 µM, compound concentration 1 uM, replicate 2
[7] = 24 h, 10 µM, compound concentration 10 uM, replicate 1
[8] = 24 h, 10 µM, compound concentration 10 uM, replicate 2
[9] = 48 h, 1 µM, compound concentration 1 uM, replicate 1
[10] = 48 h, 1 µM, compound concentration 1 uM, replicate 2
[11] = 48 h, 10 µM, compound concentration 10 uM, replicate 1
[12] = 48 h, 10 µM, compound concentration 10 uM, replicate 2

O=C(Cc1ccc(-c2ccc(OCCN3CCOCC3)cc2)cn1)NCc1ccccc1 [TIRBANIBULIN]
Population Apoptotic (%) [1]: 71% | Population Fragmented Nuclei (%) [1]: 20% | Population Healthy Nuclei (%) [1]: 47% | Population Hoechst High Intensity Objects (%) [1]: 16% | Population Membrane Permeable-Phenotype (%) [1]: 18% | Population Mitochondria Different-Phenotype (%) [1]: 9% | Population Mitotic Cells (%) [1]: 28% | Population Normal (%) [1]: 83% | Population Pyknosed Nuclei (%) [1]: 31% | Population Tubulin-Different-Phenotype (%) [1]: 12% | Total Cell Count [1]: 80 | Population Apoptotic (%) [2]: 0% | Population Fragmented Nuclei (%) [2]: 5% | Population Healthy Nuclei (%) [2]: 90% | Population Hoechst High Intensity Objects (%) [2]: 12% | Population Membrane Permeable-Phenotype (%) [2]: 9% | Population Mitochondria Different-Phenotype (%) [2]: 21% | Population Mitotic Cells (%) [2]: 100% | Population Normal (%) [2]: 87% | Population Pyknosed Nuclei (%) [2]: 4% | Total Cell Count [2]: 108 | Population Apoptotic (%) [3]: 66% | Population Fragmented Nuclei (%) [3]: 30% | Population Healthy Nuclei (%) [3]: 39% | Population Hoechst High Intensity Objects (%) [3]: 15% | Population Membrane Permeable-Phenotype (%) [3]: 17% | Population Mitochondria Different-Phenotype (%) [3]: 13% | Population Mitotic Cells (%) [3]: 33% | Population Normal (%) [3]: 84% | Population Pyknosed Nuclei (%) [3]: 29% | Population Tubulin-Different-Phenotype (%) [3]: 28% | Total Cell Count [3]: 134 | Population Apoptotic (%) [4]: 50% | Population Fragmented Nuclei (%) [4]: 13% | Population Healthy Nuclei (%) [4]: 78% | Population Hoechst High Intensity Objects (%) [4]: 10% | Population Membrane Permeable-Phenotype (%) [4]: 4% | Population Mitochondria Different-Phenotype (%) [4]: 19% | Population Mitotic Cells (%) [4]: 50% | Population Normal (%) [4]: 89% | Population Pyknosed Nuclei (%) [4]: 7% | Population Tubulin-Different-Phenotype (%) [4]: 12% | Total Cell Count [4]: 81 | Population Apoptotic (%) [5]: 57% | Population Fragmented Nuclei (%) [5]: 29% | Population Healthy Nuclei (%) [5]: 44% | Population Hoechst High Intensity Objects (%) [5]: 14% | Population Membrane Permeable-Phenotype (%) [5]: 37% | Population Mitochondria Different-Phenotype (%) [5]: 9% | Population Mitotic Cells (%) [5]: 42% | Population Normal (%) [5]: 85% | Population Pyknosed Nuclei (%) [5]: 26% | Population Tubulin-Different-Phenotype (%) [5]: 18% | Total Cell Count [5]: 84 | Population Apoptotic (%) [6]: 61% | Population Fragmented Nuclei (%) [6]: 16% | Population Healthy Nuclei (%) [6]: 66% | Population Hoechst High Intensity Objects (%) [6]: 9% | Population Membrane Permeable-Phenotype (%) [6]: 6% | Population Mitochondria Different-Phenotype (%) [6]: 44% | Population Mitotic Cells (%) [6]: 38% | Population Normal (%) [6]: 90% | Population Pyknosed Nuclei (%) [6]: 17% | Population Tubulin-Different-Phenotype (%) [6]: 10% | Total Cell Count [6]: 155 | Population Apoptotic (%) [7]: 54% | Population Fragmented Nuclei (%) [7]: 42% | Population Healthy Nuclei (%) [7]: 37% | Population Hoechst High Intensity Objects (%) [7]: 13% | Population Membrane Permeable-Phenotype (%) [7]: 17% | Population Mitochondria Different-Phenotype (%) [7]: 8% | Population Mitotic Cells (%) [7]: 45% | Population Normal (%) [7]: 86% | Population Pyknosed Nuclei (%) [7]: 20% | Population Tubulin-Different-Phenotype (%) [7]: 35% | Total Cell Count [7]: 138 | Population Apoptotic (%) [8]: 66% | Population Fragmented Nuclei (%) [8]: 19% | Population Healthy Nuclei (%) [8]: 57% | Population Hoechst High Intensity Objects (%) [8]: 10% | Population Membrane Permeable-Phenotype (%) [8]: 10% | Population Mitochondria Different-Phenotype (%) [8]: 40% | Population Mitotic Cells (%) [8]: 33% | Population Normal (%) [8]: 89% | Population Pyknosed Nuclei (%) [8]: 23% | Population Tubulin-Different-Phenotype (%) [8]: 13% | Total Cell Count [8]: 82 | Population Apoptotic (%) [9]: 50% | Population Fragmented Nuclei (%) [9]: 40% | Population Healthy Nuclei (%) [9]: 47% | Population Hoechst High Intensity Objects (%) [9]: 14% | Population Membrane Permeable-Phenotype (%) [9]: 31% | Population Mitochondria Different-Phenotype (%) [9]: 2% | Population Mitotic Cells (%) [9]: 50% | Population Normal (%) [9]: 85% | Population Pyknosed Nuclei (%) [9]: 12% | Population Tubulin-Different-Phenotype (%) [9]: 7% | Total Cell Count [9]: 94 | Population Apoptotic (%) [10]: 71% | Population Fragmented Nuclei (%) [10]: 35% | Population Healthy Nuclei (%) [10]: 59% | Population Hoechst High Intensity Objects (%) [10]: 10% | Population Membrane Permeable-Phenotype (%) [10]: 18% | Population Mitochondria Different-Phenotype (%) [10]: 7% | Population Mitotic Cells (%) [10]: 28% | Population Normal (%) [10]: 89% | Population Pyknosed Nuclei (%) [10]: 4% | Population Tubulin-Different-Phenotype (%) [10]: 15% | Total Cell Count [10]: 170 | Population Apoptotic (%) [11]: 48% | Population Fragmented Nuclei (%) [11]: 38% | Population Healthy Nuclei (%) [11]: 34% | Population Hoechst High Intensity Objects (%) [11]: 17% | Population Membrane Permeable-Phenotype (%) [11]: 21% | Population Mitochondria Different-Phenotype (%) [11]: 7% | Population Mitotic Cells (%) [11]: 51% | Population Normal (%) [11]: 82% | Population Pyknosed Nuclei (%) [11]: 26% | Population Tubulin-Different-Phenotype (%) [11]: 29% | Total Cell Count [11]: 143 | Population Apoptotic (%) [12]: 66% | Population Fragmented Nuclei (%) [12]: 44% | Population Healthy Nuclei (%) [12]: 53% | Population Membrane Permeable-Phenotype (%) [12]: 15% | Population Mitochondria Different-Phenotype (%) [12]: 5% | Population Mitotic Cells (%) [12]: 33% | Population Pyknosed Nuclei (%) [12]: 2% | Population Tubulin-Different-Phenotype (%) [12]: 22% | Total Cell Count [12]: 164

CN1CCN(C(=O)C(C)(C)c2ccc(C(=O)Nc3cn4cc(-c5cc(C(C)(C)C)cc(C(C)(C)C)c5)ccc4n3)cc2)CC1 [T3-CLK-N]
Population Apoptotic (%) [1]: 84% | Population Fragmented Nuclei (%) [1]: 34% | Population Healthy Nuclei (%) [1]: 52% | Population Hoechst High Intensity Objects (%) [1]: 19% | Population Membrane Permeable-Phenotype (%) [1]: 8% | Population Mitochondria Different-Phenotype (%) [1]: 1% | Population Mitotic Cells (%) [1]: 16% | Population Normal (%) [1]: 80% | Population Pyknosed Nuclei (%) [1]: 13% | Population Tubulin-Different-Phenotype (%) [1]: 3% | Total Cell Count [1]: 237 | Population Apoptotic (%) [2]: 42% | Population Fragmented Nuclei (%) [2]: 44% | Population Healthy Nuclei (%) [2]: 44% | Population Hoechst High Intensity Objects (%) [2]: 26% | Population Membrane Permeable-Phenotype (%) [2]: 14% | Population Mitochondria Different-Phenotype (%) [2]: 11% | Population Mitotic Cells (%) [2]: 57% | Population Normal (%) [2]: 73% | Population Pyknosed Nuclei (%) [2]: 11% | Population Tubulin-Different-Phenotype (%) [2]: 22% | Total Cell Count [2]: 83 | Population Apoptotic (%) [3]: 78% | Population Fragmented Nuclei (%) [3]: 39% | Population Healthy Nuclei (%) [3]: 45% | Population Hoechst High Intensity Objects (%) [3]: 16% | Population Membrane Permeable-Phenotype (%) [3]: 23% | Population Mitochondria Different-Phenotype (%) [3]: 1% | Population Mitotic Cells (%) [3]: 21% | Population Normal (%) [3]: 83% | Population Pyknosed Nuclei (%) [3]: 14% | Population Tubulin-Different-Phenotype (%) [3]: 21% | Total Cell Count [3]: 260 | Population Apoptotic (%) [4]: 50% | Population Fragmented Nuclei (%) [4]: 40% | Population Healthy Nuclei (%) [4]: 30% | Population Hoechst High Intensity Objects (%) [4]: 39% | Population Membrane Permeable-Phenotype (%) [4]: 30% | Population Mitochondria Different-Phenotype (%) [4]: 23% | Population Mitotic Cells (%) [4]: 50% | Population Normal (%) [4]: 60% | Population Pyknosed Nuclei (%) [4]: 28% | Population Tubulin-Different-Phenotype (%) [4]: 23% | Total Cell Count [4]: 69 | Population Apoptotic (%) [5]: 73% | Population Fragmented Nuclei (%) [5]: 31% | Population Healthy Nuclei (%) [5]: 51% | Population Hoechst High Intensity Objects (%) [5]: 16% | Population Membrane Permeable-Phenotype (%) [5]: 9% | Population Mitochondria Different-Phenotype (%) [5]: 2% | Population Mitotic Cells (%) [5]: 26% | Population Normal (%) [5]: 83% | Population Pyknosed Nuclei (%) [5]: 16% | Population Tubulin-Different-Phenotype (%) [5]: 6% | Total Cell Count [5]: 243 | Population Apoptotic (%) [6]: 40% | Population Fragmented Nuclei (%) [6]: 42% | Population Healthy Nuclei (%) [6]: 48% | Population Hoechst High Intensity Objects (%) [6]: 28% | Population Membrane Permeable-Phenotype (%) [6]: 11% | Population Mitochondria Different-Phenotype (%) [6]: 11% | Population Mitotic Cells (%) [6]: 60% | Population Normal (%) [6]: 71% | Population Pyknosed Nuclei (%) [6]: 8% | Population Tubulin-Different-Phenotype (%) [6]: 11% | Total Cell Count [6]: 78 | Population Apoptotic (%) [7]: 82% | Population Fragmented Nuclei (%) [7]: 32% | Population Healthy Nuclei (%) [7]: 54% | Population Hoechst High Intensity Objects (%) [7]: 10% | Population Membrane Permeable-Phenotype (%) [7]: 22% | Population Mitochondria Different-Phenotype (%) [7]: 5% | Population Mitotic Cells (%) [7]: 17% | Population Normal (%) [7]: 89% | Population Tubulin-Different-Phenotype (%) [7]: 30% | Total Cell Count [7]: 245 | Population Apoptotic (%) [8]: 33% | Population Fragmented Nuclei (%) [8]: 55% | Population Healthy Nuclei (%) [8]: 30% | Population Hoechst High Intensity Objects (%) [8]: 38% | Population Membrane Permeable-Phenotype (%) [8]: 38% | Population Mitochondria Different-Phenotype (%) [8]: 15% | Population Mitotic Cells (%) [8]: 66% | Population Normal (%) [8]: 61% | Population Pyknosed Nuclei (%) [8]: 13% | Population Tubulin-Different-Phenotype (%) [8]: 23% | Total Cell Count [8]: 70
